M5 ag = human M5 muscarinic receptor agonists, primary screen, CHO-K1 cells, Fluo-8 calcium fluorescence; Muscarinic acetylcholine receptor M5 (Homo sapiens), P08912; CHO-K1 hM5 cells; 0% DMSO wells, 100% maximal acetylcholine response; activation, % at 3 µM; 360,000 compounds, 0.19% hits; AID 624037, 2012;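 active = activation above the run's mean over test compounds plus 3 SD, cut at about 23% in these data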;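 note: signal is peak over basal fluorescence ratio across the kinetic read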
CHRM4 PAM = human M4 muscarinic receptor positive allosteric modulators, primary screen, CHO-K1 cells, Fluo-8 calcium fluorescence; CHO-K1 hM4/Gqi5, ACh EC20; 0% = ACh EC20, 100% = maximal ACh; 360,000 compounds, 0.4% hits; Muscarinic acetylcholine receptor M4 (Homo sapiens), P08173; activation, % at 3 µM;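 active = activation above its plate's cutoff, the mean activation of sample wells plus 3 SD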
Target sequence (P08173 whole entry, looked up): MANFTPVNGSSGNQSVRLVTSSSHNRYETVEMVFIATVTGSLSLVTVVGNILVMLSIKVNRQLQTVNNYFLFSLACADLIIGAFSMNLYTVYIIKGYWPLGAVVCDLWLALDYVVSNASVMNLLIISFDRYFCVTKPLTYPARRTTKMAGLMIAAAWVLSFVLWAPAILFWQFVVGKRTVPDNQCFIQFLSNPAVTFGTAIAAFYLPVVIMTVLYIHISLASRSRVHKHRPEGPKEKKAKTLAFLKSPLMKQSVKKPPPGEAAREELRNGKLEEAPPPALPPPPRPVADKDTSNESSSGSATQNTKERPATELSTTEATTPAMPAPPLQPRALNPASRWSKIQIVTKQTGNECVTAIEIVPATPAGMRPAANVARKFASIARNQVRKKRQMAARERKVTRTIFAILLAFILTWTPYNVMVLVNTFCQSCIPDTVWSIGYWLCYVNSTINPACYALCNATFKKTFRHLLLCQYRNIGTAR
CHRM5 antagonist = human M5 muscarinic receptor antagonists, primary screen, CHO cells, Fluo-8 calcium fluorescence; CHO-hM5 cells, ACh EC80; 360,000 compounds, 0.59% hits; Muscarinic acetylcholine receptor M5 (Homo sapiens), P08912; AID 624040, 2012; inhibition, % at 3 µM;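 active = inhibition above a per-plate cutoff, the mean of that plate's test compounds plus 3 SD, cut at about 27% in these data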;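 note: 0% = acetylcholine EC80 with DMSO and 100% = DMSO without agonist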
M4 ag = human M4 muscarinic receptor agonists, primary screen, CHO-K1 cells, Fluo-8 calcium fluorescence; activation, % at 3 µM; 360,000 compounds, 0.14% hits; CHO-K1 hM4/Gqi5; vehicle 0%, full acetylcholine response 100%;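 active = activation above the run mean over all test wells plus 3 SD, cut at about 32% in these data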;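 note: peak over basal fluorescence ratio per well then scaled between controls; 0% = DMSO wells and 100% = acetylcholine at EC100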
M4 antag = human M4 muscarinic receptor antagonists, primary screen, CHO cells, Fluo-8 calcium fluorescence | AID 624125, 2012 | CHO-hM4 cells, ACh EC80 | 360,000 compounds, 0.73% hits | inhibition, % at 3 µM | Muscarinic acetylcholine receptor M4 (Homo sapiens), P08173;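 active = inhibition above its plate's cutoff, the mean inhibition of sample wells plus 3 SD, cut at about 27% in these data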;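 note: 0% = acetylcholine EC80 with DMSO and 100% = DMSO without agonist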
CHRM5 PAM = human M5 muscarinic receptor positive allosteric modulators, primary screen, CHO-K1 cells, Fluo-8 calcium fluorescence. Muscarinic acetylcholine receptor M5 (Homo sapiens), P08912. CHO-K1 hM5, ACh EC20 PAM; 0% = ACh EC20, 100% = ACh EC100. 360,000 compounds, 0.3% hits. AID 624038, 2012. activation, % at 3 µM;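 active = activation above the run cutoff, the mean activation of all test compounds plus 3 SD, cut at about 18% in these data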
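Measured by: Fluo-8 calcium fluorescence; material: human M5 receptor in CHO-K1 cells; schedule: Post-acetylcholine fluorescence recording 140 s; benchmarks: low control EC20 acetylcholine (0%), high control EC100 acetylcholine (100%); read-out: Max/basal fluorescence ratio as % of EC20–EC100 ACh window; compound: single dose, 3 µM nominal final test concentration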
Starred values were filed as active, the others as inactive. This is a sample that favours compounds with a hit; in the whole collection about 1.8% have one here.

SMILES	M5 ag	CHRM4 PAM	CHRM5 antagonist	M4 ag	M4 antag	CHRM5 PAM
Cc1ccnc(NS(=O)(=O)c2ccc(NC(=O)c3ccc(S(=O)(=O)N4CCCC4)cc3)cc2)n1	1	4	-14	0	-4	19*
O=C1CSC(c2ccccn2)N1c1ccc(Br)cc1 (stereo not given)	-13	-22	7	0	61*	3
O=C(O)c1ccc(-c2ccc(/C=N/Nc3ccc([N+](=O)[O-])cc3)o2)cc1	55*	-14	28*	24	19	-13
O=C(NCc1nnnn1-c1ccc(F)cc1)c1cc2ccccc2o1	0	2	9	3	0	-3
COc1ccc2ccccc2c1-c1sc(Nc2ccccc2)n[n+]1-c1ccc(F)cc1	28*	-8	35*	32*	9	-33
O=C(NCCOc1ccccc1)c1ccccc1[N+](=O)[O-]	1	1	5	1	-12	6
O=C(Nc1ccc2c(c1)OCCO2)C1C(=O)Nc2ccccc2C(=O)N1C1CCCCC1 (stereo not given)	-2	0	8	3	5	-6
COc1ccccc1NC(=O)c1cc(S(=O)(=O)N2CCCCCC2)ccc1F	1	30*	15	34*	-9	24*
Cc1cc(N2C(=O)C(O)=C(C(=O)c3cccs3)C2c2ccccc2)no1 (stereo not given)	3	4	1	-3	0	7
O=C(Oc1cccc(Nc2ncnc3ccccc23)c1)c1ccccc1Cl	1	-14	45*	15	34*	-27
COc1ccc(CCC(C)N2CCC(Oc3ccc(C(=O)N4CCCC4)cc3)CC2)cc1 (stereo not given)	-5	-15	2	4	42*	-34
O=C(NCCCN1CCOCC1)c1ccc2c(c1)N(Cc1c(F)cccc1Cl)C(=O)CS2	-7	-20	19	2	58*	-16
Cc1cc(Cl)ccc1OCC(=O)NCc1ccncc1	-5	4	-5	3	0	-4
CCc1noc(N)c1C(=O)Nc1ccc(F)c(Cl)c1	-5	3	-10	1	-1	22*
COC[C@H]1CCCN1[C@@H]1CS(=O)(=O)N[C@H]1COCc1ccccc1	1	-1	-7	0	-1	3
O=C(NCCCNC(=O)c1cnccn1)c1ccc(Cl)c(Cl)c1	-1	-14	27	-3	60*	-9
COc1ccc([N+](=O)[O-])cc1NC(=O)COC(=O)C12CC3CC(CC(O)(C3)C1)C2	0	1	-4	3	-4	-5
Cc1ccc(C(=O)NNC(=O)c2ccc(S(=O)(=O)N(C)c3ccccc3)cc2)cc1	1	2	-5	3	-9	1
CCSc1nnc(NC(=O)CSc2nncc(=O)n2N)s1	6	4	15	0	-4	6
Cc1nn(CC(=O)N2CCN(c3ccccc3)CC2)c(C)c1[N+](=O)[O-]	-3	-25	7	2	37*	1
Cc1cc(NC(=O)Nc2ccccc2F)ccc1Br	0	-16	37*	13	13	-18
CCN(c1cccc(C)c1)S(=O)(=O)c1c(C)[nH]c(C)c1C(=O)N1CCCCC1	-2	3	8	1	3	0
Nc1nonc1NN=C1CCCCC1	3	9	-16	1	-11	21*
CCCCCCCC/C=C\CCCCCCCC(=O)NCCc1ccc(O)c(O)c1	3	1	-3	0	11	19*
Cc1nc(N)sc1C(=O)N/N=C/c1ccc([N+](=O)[O-])cc1	-1	-5	12	1	-7	0
SMILES	M5 ag	CHRM4 PAM	CHRM5 antagonist	M4 ag	M4 antag	CHRM5 PAM
O=C1NC[C@H](Cc2ccccc2)N(C[C@@H]2CCCN2C[C@H](Cc2ccc(O)cc2)N2C[C@H](Cc3ccccc3)N(CC3CCCCCC3)C(=O)C2=O)C1=O	-1	12	7	1	-2	2
N#C/C(=C\c1ccc(Sc2nc3ccccc3[nH]2)o1)c1ccccc1	2	-10	14	10	8	-13
COc1cccc(S(=O)(=O)Nc2ccc3c(c2)C(=O)N(C)C[C@H](OC)[C@H](C)CN(Cc2ccccc2F)[C@@H](C)CO3)c1	-1	7	0	0	9	-2
CCC(CC)CN1C(N(C)C)=NC[C@@H]1CC(C)C	-6	13	-1	0	0	5
COc1ccc(-c2csc(NC(=O)C3CC(=O)N(Cc4ccccc4)C3)n2)cc1OC (stereo not given)	3	-11	6	17	0	-13
O=C(NCCc1ccccc1)C1Cc2c(-c3ccc4c(c3)OCO4)ccnc2O1 (stereo not given)	-3	-1	-2	4	-1	1
CCCCNC(=O)c1ccc(SCC(=O)N(CC)CC)c([N+](=O)[O-])c1	6	4	-12	1	-13	19*
Clc1ccccc1OCc1nnc(-c2ccccc2Br)o1	-3	-1	1	0	9	-2
Cc1cc(NC(=O)CSc2nnc(COc3cccc(C)c3C)n2Cc2ccco2)no1	2	29*	-5	1	-7	4
COc1cccc(N2CCN(CC(=O)NC(=O)NC3CCCCC3)CC2)c1	-1	1	-1	1	-6	0
Cc1ccc(S(=O)(=O)NCCC(=O)NC2CCCCCC2)cc1	0	15	7	1	-4	0
COC(=O)C1=CN(c2ccc(OC)cc2)C=C(C(=O)OC)C1c1ccc([N+](=O)[O-])cc1	-7	20*	-3	0	-9	11
CSC(=S)N/N=C/c1ccc(Br)cc1	-3	23*	2	2	-16	-2
CCN(CC)C(=O)c1cccc(-c2csc(C(O)(c3ccccc3)C(F)(F)F)n2)c1 (stereo not given)	0	-2	7	9	-7	-2
Cc1c(O)nc(SCC(=O)Nc2ccc3c4c(cccc24)CC3)n(-c2ccccc2)c1=O	-2	0	2	2	11	2
CN(c1ccccc1)S(=O)(=O)c1ccc(NC(=O)c2ccccc2)cc1	-2	-8	9	4	5	-10
O=C(NNC(=O)c1cccc2ccccc12)c1ccccc1O	-1	17*	7	7	-14	-1
CCOc1ccc(NC(=O)CN(C)C(=O)Cc2ccc3c(c2)OCCO3)cc1OCC	0	-2	2	6	1	-6
COc1cc([N+](=O)[O-])cc(/C=C2/SC(=S)N(Cc3ccccc3)C2=O)c1O	9	-20	11	32*	23	-5
